Test results taken from article PMC3227549 (Journal of natural products, 2010).
“Also recorded” adds a separate entry of the source.

Tests used:
[1] = tested on: voltage gated sodium channel (VGSC); details: cited from earlier work
[2] = tested on: site 2 of the mammalian VGSC; details: cited from earlier work
[3] = tested on: Neuro-2a mouse neuroblastoma cells; test: Cytotoxicity to Neuro-2a mouse neuroblastoma cells; type: cell-based
[4] = tested on: brine shrimp; test: Brine shrimp toxicity assay; type: in vivo; details: pure compound
[5] = tested on: voltage gated sodium channel (VGSC); test: Sodium influx / activation of VGSC in neocortical neurons; type: cell-based; details: mouse neocortical neurons
How it was run: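 Primary neocortical neurons from embryonic day 16 Swiss-Webster mice were trypsin-dissociated, given 10 μM cytosine arabinoside on day 2, then Neurobasal/B-27 serum-free medium, and used at DIV 8–13. Cells were loaded for 1 h at 37 °C with 10 μM SBFI-AM and 0.02% Pluronic F-127, then washed in Locke's buffer. Ex 340/380 nm, em 505 nm, read every 5 s, with 60 s baseline before test compound addition. EC50 by nonlinear logistic regression.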

[6] = tested on: H-460 human lung adenocarcinoma cells; test: Cytotoxicity to H-460 human lung adenocarcinoma cells; type: cell-based
[7] = tested on: spontaneous Ca2+ oscillations in neocortical neurons; test: Suppression of spontaneous Ca2+ oscillations; type: cell-based, mouse

SMILES: CCC[C@@H](C)[C@H](O)[C@H](C)[C@H]1OC(=O)[C@H]([C@@H](C)O)NC(=O)[C@H](C(C)C)OC(=O)[C@H](C)[C@H](O)[C@H]([C@@H](C)CC)NC(=O)[C@@]2(C)CSC(=N2)[C@@]2(C)CSC(=N2)c2csc(n2)C[C@H](OC)[C@@H]1C [Compound 1, hoiamide A]
- kind of agonism in stimulation of sodium influx in neocortical neurons [1]: partial agonist
- inhibition of binding of [3H]batrachotoxin to site 2 of the mammalian VGSC [2]: inhibits the binding

SMILES: CCC[C@@H](C)[C@H](O)[C@H](C)[C@H]1OC(=O)[C@H]([C@@H](C)O)NC(=O)[C@H]([C@@H](C)CC)OC(=O)[C@H](C)[C@H](O)[C@H]([C@@H](C)CC)NC(=O)[C@@]2(C)CSC(=N2)[C@@]2(C)CSC(=N2)c2csc(n2)C[C@H](OC)[C@@H]1C [Compound 2, hoiamide B]
- Neuro-2a (IC50 μM) [3]: Inactive

SMILES: CCC[C@@H](C)[C@H](O)[C@H](C)[C@@H](O)[C@@H](C)[C@H](Cc1nc(C2=N[C@@](C)(C3=N[C@@](C)(C(=O)N[C@H]([C@@H](O)[C@@H](C)C(=O)OCC)[C@@H](C)CC)CS3)CS2)cs1)OC [Compound 3, hoiamide C]
- Neuro-2a (IC50 μM) [3]: Inactive
- LC50 in the brine shrimp toxicity assay [4]: 1.3 µM
- stimulated sodium influx, EC50 [5]: no significant effects; also recorded: no significant pharmacological activity
- H-460 (IC50 μM) [6]: Inactive
- suppressed spontaneous Ca2+ oscillations, EC50 [7]: no significant effects; also recorded: no significant pharmacological activity
